This is an account of results in ChEMBL document CHEMBL1641482, “Synthetic analogs of daidzein, having more potent osteoblast stimulating effect” (2011).

Active and inactive are the calls of the source. No cut-off for these calls is given here.

Assay [1] concerns Rattus norvegicus. Description: Estrogenic activity in ovariectomized Sprague-Dawley rat assessed as effect on uterine weight at 3 mg/kg, po qd for 3 days (reference value: 35.0 +/- 0.6). Format: functional.
The subject of assay [2] is Rattus norvegicus. Description: Antiestrogenic activity in ovariectomized Sprague-Dawley rat assessed as inhibition of 17beta estradiol-induced increase in uterine weight at 3 mg/kg, po qd for 3 days. Format: functional.
Assay [3] deals with Osteoblast. The assay is described as follows: Induction of osteogenesis in Sprague-Dawley rat calvarial osteoblasts assessed as increase in osteoblast differentiation-associated ALP level at 1 pM to 10 nM after 48 hrs. The format is functional, cell-based. In outline:
(§1)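 Primary rat calvarial osteoblasts were seeded at 2 × 10³ cells per well and exposed to compounds from 1.0 pM to 10.0 nM for 48 h. Daidzein served as the positive control. ALP activity was read spectrophotometrically at 405 nm. Data are mean SD, n = 6, compared with vehicle-treated cells.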

Assay [4] concerns Osteoblast. The assay is described as follows: Induction of osteogenesis in Sprague-Dawley rat calvarial osteoblasts assessed as increase in osteoblast differentiation-associated ALP level at 1 pM after 48 hrs. The format is functional, cell-based. The gist of the method: as §1
Assay [5] deals with Osteoblast. Description: Induction of osteogenesis in Sprague-Dawley rat calvarial osteoblasts assessed as increase in osteoblast differentiation-associated ALP level at 1 uM after 48 hrs. The format is functional, cell-based.
Assay [6] has as its system Osteoblast. Description: Ratio of compound to daidzein for induction of osteogenesis in Sprague-Dawley rat calvarial osteoblasts. The format is functional.
Assay [7] concerns Osteoblast. The assay is described as follows: Induction of mineralization in Sprague-Dawley rat calvarial osteoblasts assessed as increase of mineralized nodules formation at 10 nM after 7 days by alizarin red staining. Format: functional, cell-based. In outline: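 Primary rat calvarial osteoblasts were seeded at 2 × 10³ cells per well and exposed to 10.0 nM compound for seven days. Cells were fixed and stained with alizarin red-S, and the dye was extracted and measured colorimetrically by OD. Data are mean SD, n = 4, versus vehicle.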

For assay [8], the system named is Rattus norvegicus. The assay is described as follows: Estrogenic activity in ovariectomized Sprague-Dawley rat assessed as effect on uterine weight at 10 mg/kg, po qd for 3 days (reference value: 35.0 +/- 0.6). The format is functional.
Assay [9] relates to Rattus norvegicus. The assay is described as follows: Antiestrogenic activity in ovariectomized Sprague-Dawley rat assessed as inhibition of 17beta estradiol-induced increase in uterine weight at 10 mg/kg, po qd for 3 days. The format is functional.
The test system of assay [10] is Bone marrow cell. The assay is described as follows: Induction of mineralization in rat bone marrow cell assessed as increase of mineralized nodules formation at 10 nM after 18 days by alizarin red staining.
For assay [11], the system named is Rattus norvegicus. Description: Estrogenic activity in ovariectomized Sprague-Dawley rat assessed as effect on uterine weight at 0.01 mg/kg, po qd for 3 days (reference value: 35.0 +/- 0.6). The format is functional.
Assay [12] has as its system Osteoblast. Description: Induction of osteocalcin mRNA expression in Sprague-Dawley rat calvarial osteoblasts at 10 nM after 24 hrs by RT-PCR analysis relative to control. Format: functional. In outline: (§2)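 Osteoblasts were cultured with or without 10 nM compound for 24 h. Osteocalcin and BMP-2 transcripts were quantified by real-time RT-PCR (qPCR) against vehicle control. Data are mean SEM, n = 4.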

For assay [13], the system named is Osteoblast. The assay is described as follows: Induction of BMP-2 mRNA expression in Sprague-Dawley rat calvarial osteoblasts at 10 nM after 24 hrs by RT-PCR analysis relative to control. Format: functional. The gist of the method: as §2

Take `O=C(c1ccc(OCCN2CCCCC2)cc1)c1c(-c2ccc(O)cc2)sc2cc(O)ccc12` [RALOXIFENE]: the Activity was found to be 42.3 mg in assay [1] and 67 mg in assay [2].
In the case of `CCN(CC)CCOc1ccc(-c2coc3cc(OCCN(CC)CC)ccc3c2=O)cc1`, the outcome in assay [3], in [5], in assay [7] and in [10] was Active. The outcome in [4] was inactive. For the same molecule, in assay [6], the Ratio turned out to be 100. The Activity was found to be 31.3 mg in [8] and 57.3 mg in assay [9].
As to `COc1ccc2c(=O)c(-c3ccc(OCC(C)C)cc3)coc2c1`, the result in [3] and in assay [5] was Active. For the same molecule, the outcome in assay [4] was inactive. For the same molecule, the Ratio in assay [6] stood at 100.
Regarding `C#C[C@]1(O)CC[C@H]2[C@@H]3CCc4cc(O)ccc4[C@H]3CC[C@@]21C` [ETHINYL ESTRADIOL], the Activity in assay [11] is recorded as 82.3 mg.
Take `COc1ccc(-c2coc3cc(OCCN4CCCC4)ccc3c2=O)cc1`: the result in assay [3], in assay [5] and in [7] was Active. Moreover, the result in [4] was inactive. In assay [6], the Ratio was 100. For the same molecule, the Activity is on record as 31.3 mg in assay [8] and 59.3 mg in assay [9].
`CCN(CC)CCOc1ccc2c(=O)c(-c3ccc(OC)cc3)coc2c1`: the result in [3], in assay [5], in assay [7] and in assay [10] was Active. For the same molecule, the result in [4] was inactive. For the same molecule, in [6], the Ratio came out at 100. Also, the “fold change (FC)” value in assay [12] is 10; in [13], 6. Further, the figures for the Activity in assay [8] and in assay [9] were 28 mg and 63 mg, respectively.
Take `COc1ccc2c(=O)c(-c3ccc(OCCBr)cc3)coc2c1`: the result in assay [3] and in [5] was Active. The result in assay [4] was inactive. In [6], the Ratio came out at 100.
